Reference: ChEMBL document CHEMBL4043069, “Streptenols F-I Isolated from the Marine-Derived Streptomyces misionensis BAT-10-03-023” (2017)

What was measured:
Assay type in all cases: functional
[1] = test system: A549; assay: Cytotoxicity against human A549 cells assessed as inhibition of cell growth
How it was run: (§1)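 Human tumour lines were used: A-549 lung carcinoma, MDA-MB-231 breast adenocarcinoma, HT-29 colorectal carcinoma and PSN1 pancreatic adenocarcinoma. The compounds were tested across doses. GI50, the concentration giving 50% growth inhibition, was derived from dose-response data by a literature procedure. Survival was estimated with the National Cancer Institute algorithm, and three dose-response parameters were calculated.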

[2] = test system: PSN1; assay: Cytotoxicity against human PSN1 cells assessed as inhibition of cell growth; how it was run: as §1
[3] = test system: MDA-MB-231; assay: Cytotoxicity against human MDA-MB-231 cells assessed as inhibition of cell growth; how it was run: as §1
[4] = test system: HT-29; assay: Cytotoxicity against human HT-29 cells assessed as inhibition of cell growth; how it was run: as §1

| SMILES | GI50 [1] [µM] | GI50 [2] [µM] | GI50 [3] [µM] | GI50 [4] [µM] |
| --- | --- | --- | --- | --- |
| C/C=C/CCC(=O)C[C@@H](O)CCO[C@]1(CC/C=C/C)C[C@@H](O)CCO1 | 28 | 28 | 28 | 28 |
| C/C=C/C=C/C(=O)C[C@H](CCO)OC | 50 | 50 | 30 | 49 |
| C/C=C/CCC(=O)C[C@@H](O)CCO | 54 | 54 | 54 | 54 |
| C/C=C/C=C/C(=O)CC(CCO)OCC[C@H](O)CC(=O)/C=C/C=C/C (some centres undefined) | 29 | 29 | 29 | 29 |
| C/C=C/C=C/C(=O)CC(CCO)OCC[C@H](O)CC(=O)CC/C=C/C (some centres undefined) | 28 | 28 | 28 | 28 |
| C/C=C/C=C/C(=O)C[C@@H](O)CCO | 54 | 54 | 54 | 54 |
